Source: PubChem (The Scripps Research Institute Molecular Screening Center)
CHO parental Ca – counter-screen: ATP calcium response change in parental CHO cells; parental CHO-K1, ATP-induced calcium, Fluo-8 fluorescence; inhibition, % at 5.6 µM; 330,000 compounds, 0.63% hits; AID 463079;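 active = inhibition above that plate's mean sample inhibition plus 3 SD, cut at about 26% in these data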;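 note: 0% = ATP-challenged DMSO wells and 100% = DMSO wells without ATP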
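Test system: untransfected parental CHO cell line. Compound: one dose, 5.6 µM nominal. Detection: intracellular calcium via Fluo-8 no-wash fluorescent dye. Measure: % inhibition. Benchmarks: ATP-challenged DMSO wells low, unchallenged DMSO wells high.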
TAAR1 antagonist – human TAAR1 antagonism; inhibition, % at 3 µM; 360,000 compounds, 1.5% hits; Q96RJ0; CHO RD-HGA16 TAAR1, Fluo-8 calcium fluorescence, antagonist; AID 624466;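 active = inhibition above a per-plate cutoff, the mean inhibition of test compounds on that plate plus 3 SD, cut at about 49% in these data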;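 note: 0% = DMSO plus EC80 beta-PEA response and 100% = DMSO alone without agonist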
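Assay system: CHO-derived RD-HGA16 cells stably expressing human TAAR1 plus Gα16. Timing: 140 s kinetic read after compound, 140 s after agonist. Technique: kinetic Fluo-8 calcium fluorescence measurement. Measure: % inhibition of agonist calcium response.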
TAAR1 ag – human TAAR1 agonism; Q96RJ0; CHO RD-HGA16 TAAR1, Fluo-8 calcium fluorescence; vehicle wells 0%, saturating PEA agonist 100%; activation, % at 3 µM; 360,000 compounds, 0.99% hits;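 active = activation above the mean activation of all test compounds in the run plus 3 SD, cut at about 38% in these data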
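System: CHO-derived RD-HGA16 cells with stable Gα16 and human TAAR1. Times: 17-24 h plating, Fluo-8 75 min 37 °C, 30 min RT. Measured by: calcium-sensitive Fluo-8 signal, excitation 470-495, emission 515-575 nm. Read-out basis: % activation relative to PEA EC100 response. Control set: DMSO and PEA EC100. Repeats: no replicates (n 1).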
OX1R antag-1 – antagonists of human orexin 1 receptor (OX1R); O43613; OX1R-expressing cells, FRET antagonist read-out; inhibition, % at 6.6 µM; 330,000 compounds, 1.8% hits; in the data active = inhibition mostly above about 38%, no sharp cut-off; inactive = mostly below about 40%;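 note: 0% = agonist challenge alone and 100% = reference antagonist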
Target sequence (O43613 whole entry, looked up): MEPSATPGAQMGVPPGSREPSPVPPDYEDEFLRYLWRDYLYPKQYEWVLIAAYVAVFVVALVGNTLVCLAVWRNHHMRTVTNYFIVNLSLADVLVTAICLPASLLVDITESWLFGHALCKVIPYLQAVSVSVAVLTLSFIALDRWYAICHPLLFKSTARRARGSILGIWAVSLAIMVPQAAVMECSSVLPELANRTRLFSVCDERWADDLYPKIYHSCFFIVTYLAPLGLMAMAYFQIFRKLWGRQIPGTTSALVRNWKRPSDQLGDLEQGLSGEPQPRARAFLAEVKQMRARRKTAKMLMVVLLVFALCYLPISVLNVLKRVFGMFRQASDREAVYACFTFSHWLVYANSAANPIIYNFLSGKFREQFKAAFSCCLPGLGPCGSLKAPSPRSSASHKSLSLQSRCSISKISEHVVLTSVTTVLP
GPR7 antag – human neuropeptides B/W receptor 1 antagonism. P48145. GPR7-expressing cells, fluorescence antagonist assay. inhibition, % at 4.4 µM. 290,000 compounds, 1.1% hits. AID 1861; in the data active = inhibition above about 16%, passing the limit was not always enough;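 note: cells stimulated with the agonist NPW; 0% = agonist with vehicle and 100% = vehicle without agonist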
OX1R antag-2 – blocks the human orexin 1 receptor | CHO/OX1R cells, Fluo-8 calcium fluorescence, orexin A | O43613 | inhibition, % at 5 µM | AID 434989 | 330,000 compounds, 0.43% hits;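 active = inhibition above its plate's threshold, mean inhibition of all tested compounds on the plate plus 3 SD, cut at about 37% in these data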;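 note: 0% = orexin A challenge wells and 100% = SB-334867-A antagonist wells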
TAAR1 ag conf – human TAAR1 agonism, confirmed; 2,400 compounds, 82% hits; shares compounds with TAAR1 ag; CHO RD-HGA16 TAAR1, Fluo-8 calcium fluorescence; scaled: DMSO 0%, maximal phenethylamine 100%; activation, % at 3 µM;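 active = activation above a cutoff set at the run's mean compound activation plus 3 SD, cut at about 39% in these data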
Ga16 nonsel ag – nonselective agonism, TAAR1 counter-screen | shares compounds with TAAR1 ag | CHO-Ga16 parental, Fluo-8 calcium fluorescence; normalized to maximal ATP response, DMSO zero | activation, % at 3 µM | 2,400 compounds, 50% hits | AID 651787;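 active = activation above the run cutoff, the mean activation over all tested wells plus 3 SD, cut at about 12% in these data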;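 note: 0% = DMSO wells and 100% = maximal ATP response on the peak over basal ratio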
TAAR1 desens – TAAR1 response desensitization, agonist counter-screen; CHO RD-HGA16 hTAAR1, Fluo-8 calcium, beta-PEA response inhibition; shares compounds with TAAR1 ag; AID 651951; inhibition, % at 3 µM; 2,400 compounds, 46% hits;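 active = inhibition above the run cutoff, the mean inhibition of all test compounds plus 3 SD, cut at about 49% in these data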;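 note: beta-PEA stimulus applied at its EC80; loss of beta-PEA calcium signal after compound pretreatment read as receptor desensitization; 0% = DMSO with beta-PEA at EC80 and 100% = DMSO alone without agonist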
Ga16 antag count – nonselective Ga16 antagonism, counter-screen. AID 651952. shares compounds with TAAR1 ag. 2,400 compounds, 39% hits. inhibition, % at 3 µM. CHO-Ga16 ATP-induced calcium, Fluo-8 fluorescence;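 active = inhibition above the plate's mean compound inhibition plus 3 SD, computed per plate, cut at about 22% in these data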;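 note: 0% = EC80 ATP with DMSO and 100% = DMSO wells without ATP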
* = called active by the depositor; x = no result given. The list is not random: actives were taken first. Their share in the collection is about 4.6%.

SMILES	CHO parental Ca	TAAR1 antagonist	TAAR1 ag	OX1R antag-1	GPR7 antag	OX1R antag-2	TAAR1 ag conf	Ga16 nonsel ag	TAAR1 desens	Ga16 antag count
Nc1cc(=O)[nH]c(SCC(=O)N2CCc3ccccc3C2)n1	-8	75*	80*	6	-2	-10	89*	5	43	7
CC(C)(C)n1nc2c(c1NC(=O)c1ccccc1)CS(=O)(=O)C2	-7	-12	1	16	1	-4	x	x	x	x
CCOc1ccccc1CN1[C@@H](c2ccc(OC)cc2)CC(C(=O)OC)(C(=O)OC)[C@H]1c1ccccc1	x	-8	3	x	x	x	x	x	x	x
C=CCN1CN(CCc2ccccc2)CNC1=S	-10	5	55*	11	-3	-5	81*	15*	46	2
COc1ccc(C2/C=C\CN(C(=O)Nc3ccccc3)CC(=O)N2Cc2ccc(F)cc2)cc1 (centres undefined)	-33	7	16	20	x	-25	x	x	x	x
COC(=O)[C@]12CCCCC=C1N(Cc1ccco1)C(=O)[C@H](CC(=O)NCc1cccc3ccccc13)C2	x	24	4	x	x	x	x	x	x	x
COc1ccc(-c2sc3ccc(OC)cc3c2C#CCCO)cc1	-14	x	x	32	-11	-1	x	x	x	x
COc1ccc(-c2cc(-c3nnc(COC(=O)c4ccc(O)cc4)o3)c3ccccc3n2)cc1OC	-8	48	16	13	1	-12	x	x	x	x
O=C(Nc1ccccc1)Nc1ccncc1	1	53*	82*	8	-6	1	97*	6	86*	8
CC(Nc1ccnc2cc(Cl)ccc12)c1ccc(S(N)(=O)=O)cc1 (centres undefined)	2	-2	53*	30	14	-4	69*	0	51*	-2
Cc1ccc(OC(C)C(=O)Nc2ccc(S(=O)(=O)N3CCOCC3)cc2)cc1 (centres undefined)	10	26	66*	0	15	11	77*	51*	42	33*
Cc1ccc(C)c(NC(=S)N(C)CCc2ccccn2)c1	-5	-9	45*	0	-8	2	39*	0	-2	-1
CCOc1ccc(NC(=O)CN2C(=O)S/C(=C/c3cccn3C)C2=O)cc1	-11	16	3	44	0	-1	x	x	x	x
OC(c1ccccc1)(c1ccccc1)C1CCN(CCCOc2cccc(F)c2)CC1	x	40	45*	x	x	x	16	10	14	16
O=C(Cc1n[nH]c(=O)[nH]c1=O)N/N=C/c1ccccc1O	-1	x	x	15	-3	-9	x	3	x	14
COc1cccc(C(C(=O)NCc2ccccc2)N2CCN(C(=O)C3CCCO3)CC2)c1OC (centres undefined)	x	-6	0	x	x	x	x	x	x	x
O=C(Cc1c(F)cccc1Cl)Nc1cc(S(=O)(=O)N2CCOCC2)ccc1N1CCOCC1	x	-26	4	x	x	x	x	x	x	x
CCCc1nnc(SCC(=O)Nc2nc(C)cs2)n1CCOC	-8	-3	4	5	-7	-10	x	x	x	x
O=C(NNc1c2ccccc2nc2ccccc12)c1cccc(O)c1	-13	19	3	26	-6	-4	x	x	x	x
Cc1csc(=O)n1CCC(=O)OCc1nnc(-c2ccccc2)o1	-15	-9	2	5	x	-17	x	x	x	x
CN(C(=O)CSc1ncnc2c(-c3cccs3)nsc12)C1CCCCC1	x	6	-1	x	x	x	x	x	x	x
O=C(c1ccccn1)N1CCCC(N2CCN(Cc3ccc4c(c3)OCO4)CC2)C1 (centres undefined)	-2	-25	1	5	-4	-1	x	x	x	x
COc1ccc(C(=O)NNC(=S)NC(=O)c2ccc(OC)cc2)cc1	12	81*	110*	7	0	23	88*	89*	49*	47*
O=C(O)COCC(=O)NCc1csc2ccccc12	-11	-40	51*	1	-7	-4	55*	0	26	6
Cc1ccccc1OCCCN1CCC(C(O)(c2ccccc2)c2ccccc2)CC1	x	34	37*	x	x	x	51*	19*	38	26*
SMILES	CHO parental Ca	TAAR1 antagonist	TAAR1 ag	OX1R antag-1	GPR7 antag	OX1R antag-2	TAAR1 ag conf	Ga16 nonsel ag	TAAR1 desens	Ga16 antag count
CCC/C=C/c1ccc(CN2C(C)C(=O)N(Cc3cn(CCC4OCCCO4)nn3)CCS2(=O)=O)cc1 (centres undefined)	x	-21	5	x	x	x	x	x	x	x
O=C(Nc1ccc(Cl)cc1)C1C2CCCCC21 (centres undefined)	62*	59*	57*	17	23	32	18	3	7	9
O=C(/C=C/c1c(F)cccc1Cl)N1CCOCC1	-4	0	0	9	-4	-1	x	x	x	x
CSc1ccccc1OCc1cc(C(=O)NCCC2=CCCCC2)no1	-6	-16	55*	38	2	-31	38*	7	89*	58*
O=C(CSc1nnc(COc2ccc(Br)cc2)o1)NC1CCCCC1	-11	-15	3	17	-5	-17	x	x	x	x
CCN(Cc1cnn(C)c1)C(=O)c1ccc2nc(Cc3ccccc3F)oc2c1	x	-15	-1	x	x	x	x	x	x	x
C/C(=N\NC(=O)c1nc2ccccn2c1C)c1cc2ccccc2o1	-12	19	6	14	-9	-34	x	x	x	x
O=C(NCC1CC1)c1ccc(Nc2nc3ccc(Br)cc3[nH]2)cc1	-28	93*	49*	17	3	-26	45*	2	67*	18
Cc1ccc(NC(=O)c2ccc(S(=O)(=O)N3CCCCC3)cc2)cc1	-16	-11	48*	20	-12	-16	1	4	10	11
